OX1R antag-1 – human HCRTR1 antagonism; O43613; CHO/OX1R cells, Fluo-8 calcium fluorescence, orexin A; inhibition, % at 5 µM; actives 0.43% (n = 330,000); AID 434989;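 active means inhibition above its plate's threshold, mean inhibition of all tested compounds on the plate plus 3 SD, cut at about 37% in these data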
Target sequence (O43613 whole entry, looked up): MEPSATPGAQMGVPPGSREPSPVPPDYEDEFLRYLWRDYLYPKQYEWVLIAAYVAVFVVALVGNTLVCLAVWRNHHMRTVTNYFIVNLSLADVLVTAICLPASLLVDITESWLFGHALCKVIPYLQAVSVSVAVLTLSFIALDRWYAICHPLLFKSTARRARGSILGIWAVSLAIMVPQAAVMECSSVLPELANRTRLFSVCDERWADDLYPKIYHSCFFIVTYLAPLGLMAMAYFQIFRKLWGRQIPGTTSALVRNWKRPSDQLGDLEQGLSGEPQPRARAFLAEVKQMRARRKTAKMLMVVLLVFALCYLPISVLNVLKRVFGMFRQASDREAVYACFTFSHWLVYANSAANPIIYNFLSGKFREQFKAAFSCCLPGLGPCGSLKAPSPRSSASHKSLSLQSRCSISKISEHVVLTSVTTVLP
OX1R antag-2 – antagonists of human orexin 1 receptor (OX1R); O43613; OX1R-expressing cells, FRET antagonist read-out; inhibition, % at 6.6 µM; actives 1.8% (n = 330,000); AID 485270; in the data active means inhibition mostly above about 38%, no sharp cut-off; inactive means mostly below about 40%
TAAR1 agonist – agonists of human TAAR1. actives 0.99% (n = 360,000). Q96RJ0. CHO RD-HGA16 TAAR1, Fluo-8 calcium fluorescence; vehicle wells 0%, saturating PEA agonist 100%. activation, % at 3 µM;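 active means activation above the mean activation of all test compounds in the run plus 3 SD, cut at about 38% in these data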
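Assay system: CHO-derived RD-HGA16 cells with stable Gα16 and human TAAR1; timing: 17-24 h seeding, 75 min 37 °C dye, 30 min RT; read-out: % activation from peak over basal fluorescence ratio, DMSO-to-PEA scaled; measured by: kinetic Fluo-8 calcium fluorescence; benchmarks: low control DMSO, high control PEA (EC100); doses: 3 µM single concentration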
TAAR1 antagonist – human TAAR1 antagonism | Q96RJ0 | actives 1.5% (n = 360,000) | inhibition, % at 3 µM | CHO RD-HGA16 TAAR1, Fluo-8 calcium fluorescence, antagonist;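 active means inhibition above a per-plate cutoff, the mean inhibition of test compounds on that plate plus 3 SD, cut at about 49% in these data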
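Assay system: RD-HGA16 CHO cells with stable hTAAR1 and Gα16 / Reagent: EC80 β-phenethylamine stimulus / Doses: 3 µM, single point / Timing: dye loading 75 min at 37 °C, then 30 min room temperature / Measured by: Fluo-8 intracellular calcium dye fluorescence, real-time kinetic reads / Controls: vehicle wells and EC80 agonist wells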
CHO parental Ca – counter-screen: ATP calcium response change in parental CHO cells; parental CHO-K1, ATP-induced calcium, Fluo-8 fluorescence; inhibition, % at 5.6 µM; actives 0.63% (n = 330,000); AID 463079;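 active means inhibition above that plate's mean sample inhibition plus 3 SD, cut at about 26% in these data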
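Material – parental CHO cells · Reagent – ATP stimulus · Compound – single nominal dose of 5.6 µM per compound · Detection – Fluo-8 fluorescence · Read-out basis – percent inhibition of calcium signal · Controls – ATP-challenged DMSO wells low, unchallenged DMSO wells high · Repeats – no replicates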
A number is an active result. Most compounds without a hit are left out; they make up all but 4% or so of the library.

How did CC1CCN(CCCNc2cc(NCCO)c([N+](=O)[O-])c3nonc23)CC1 do in these assays?
OX1R antag-1: inactive; OX1R antag-2: 38; TAAR1 agonist: inactive; TAAR1 antagonist: inactive; CHO parental Ca: inactive

Results for CCc1nnc(NC(=O)CCS(=O)(=O)c2ccc(C)cc2)s1 ?
OX1R antag-1: inactive; OX1R antag-2: inactive; TAAR1 agonist: inactive; TAAR1 antagonist: inactive; CHO parental Ca: inactive

What do the screens show for `CC(C)C(=O)Nc1ccc(-c2csc(-c3ccccc3)n2)cc1`?
OX1R antag-1: inactive; OX1R antag-2: inactive; TAAR1 agonist: inactive; TAAR1 antagonist: inactive; CHO parental Ca: 41

Results for CC1(C(=O)O)CCCN(C(=O)c2cc3ccccc3s2)C1 (stereo not given) ?
TAAR1 agonist: inactive; TAAR1 antagonist: inactive

What do the screens show for `COc1ccc(Nc2cc(NCCCO)c([N+](=O)[O-])c3nonc23)cc1`?
OX1R antag-1: inactive; OX1R antag-2: 49; TAAR1 agonist: inactive; TAAR1 antagonist: inactive; CHO parental Ca: inactive

What do the screens show for `Cc1nn(Cc2c(Cl)cccc2Cl)c(C)c1NC(=O)/C=C/c1cnn(C)c1C`?
OX1R antag-1: inactive; OX1R antag-2: 56; TAAR1 agonist: inactive; TAAR1 antagonist: inactive; CHO parental Ca: inactive

How did COc1ccc(CN(C(=O)CN2C(=O)COc3ccccc32)C2CCCC2)c(OC)c1 do in these assays?
OX1R antag-1: inactive; OX1R antag-2: 58; TAAR1 agonist: inactive; TAAR1 antagonist: inactive; CHO parental Ca: inactive

How did O=C(COc1ccccc1Cl)NCc1ccncc1 do in these assays?
OX1R antag-1: inactive; OX1R antag-2: inactive; TAAR1 agonist: inactive; TAAR1 antagonist: inactive; CHO parental Ca: inactive

How did O=C(Nc1ccc(Br)cc1)NC1CCCCCCC1 do in these assays?
OX1R antag-1: inactive; OX1R antag-2: inactive; TAAR1 agonist: inactive; TAAR1 antagonist: inactive; CHO parental Ca: 40

Results for COc1ccc(CC(=O)NCc2nn(-c3ccccc3)nc2C)cc1OC ?
OX1R antag-1: inactive; OX1R antag-2: inactive; TAAR1 agonist: inactive; TAAR1 antagonist: inactive; CHO parental Ca: inactive

How did COc1ccc(/C=C2/SC(=O)N(CCNC(=O)C3COc4ccccc4O3)C2=O)cc1 (stereo not given) do in these assays?
OX1R antag-1: inactive; OX1R antag-2: inactive; TAAR1 agonist: inactive; TAAR1 antagonist: inactive; CHO parental Ca: inactive

What do the screens show for `Cc1cc(C)c(O)c(C(=O)CC2CC(=O)NC(=O)C2)c1`?
TAAR1 agonist: inactive; TAAR1 antagonist: inactive

What do the screens show for `COc1ccc(C(=O)c2ccc([N+](=O)[O-])cc2Cl)cc1`?
OX1R antag-1: inactive; OX1R antag-2: inactive; TAAR1 agonist: inactive; TAAR1 antagonist: inactive; CHO parental Ca: inactive

What do the screens show for `Cc1cc(C(C)(C)C)oc1C(=O)N(CC(=O)NC1CCCC1)Cc1ccccc1Cl`?
OX1R antag-1: 105; OX1R antag-2: 89; TAAR1 agonist: inactive; TAAR1 antagonist: inactive; CHO parental Ca: inactive

Results for CC1N(C)c2cccc3cccc(c23)N1C ?
OX1R antag-1: inactive; OX1R antag-2: 70.2; TAAR1 agonist: inactive; TAAR1 antagonist: inactive; CHO parental Ca: inactive

What do the screens show for `O=C(NNC(=O)c1ccco1)c1ccc(NS(=O)(=O)c2cccs2)cc1`?
OX1R antag-1: inactive; OX1R antag-2: inactive; TAAR1 agonist: inactive; TAAR1 antagonist: inactive; CHO parental Ca: inactive

Results for COc1cc(/C=N/NC(=O)c2ccc(O)cc2)ccc1OCC(=O)N1CC(C)OC(C)C1 (stereo not given) ?
OX1R antag-1: inactive; OX1R antag-2: inactive; TAAR1 agonist: inactive; TAAR1 antagonist: inactive; CHO parental Ca: inactive

How did CC(C)Oc1cccc(C(=O)Nc2ccc(N3CCN(C)CC3)cc2)c1 do in these assays?
OX1R antag-1: inactive; OX1R antag-2: inactive; TAAR1 agonist: inactive; TAAR1 antagonist: inactive; CHO parental Ca: inactive

How did Nc1nonc1C(=O)NCCN=Cc1ccccc1O do in these assays?
OX1R antag-1: inactive; OX1R antag-2: inactive; TAAR1 agonist: inactive; TAAR1 antagonist: inactive; CHO parental Ca: inactive

What do the screens show for `CC(Oc1ccc(C#N)cc1)C(=O)Nc1ccc(-n2cnnn2)cc1` (stereo not given)?
TAAR1 agonist: 44; TAAR1 antagonist: inactive

Results for Fc1ccccc1COc1ccc(Br)cc1CNCc1cccnc1 ?
OX1R antag-1: inactive; OX1R antag-2: inactive; TAAR1 agonist: inactive; TAAR1 antagonist: inactive; CHO parental Ca: inactive

What do the screens show for `CC(=O)Nc1ccc(S(=O)(=O)c2ccnc3cc(Cl)ccc23)cc1`?
TAAR1 agonist: inactive; TAAR1 antagonist: inactive

How did CCc1cccc2c(C(=O)COC(=O)[C@@H]3CC(O)CN3S(=O)(=O)c3ccccc3[N+](=O)[O-])c[nH]c12 (stereo not given in full) do in these assays?
OX1R antag-1: inactive; OX1R antag-2: inactive; TAAR1 agonist: inactive; TAAR1 antagonist: 56; CHO parental Ca: inactive

How did COc1ccc(-c2ccc(S(=O)(=O)n3nc(OC(=O)c4cccs4)cc3N)cc2)cc1 do in these assays?
OX1R antag-1: inactive; OX1R antag-2: inactive; TAAR1 agonist: inactive; TAAR1 antagonist: inactive; CHO parental Ca: inactive

What do the screens show for `O=C(O)C(=Cc1ccc([N+](=O)[O-])cc1)c1ccccc1`?
TAAR1 agonist: inactive; TAAR1 antagonist: inactive

How did CC/C(=N\NC(=O)c1nnn(-c2nonc2N)c1-c1ccc2c(c1)OCO2)c1ccccc1 do in these assays?
OX1R antag-1: inactive; OX1R antag-2: inactive; TAAR1 agonist: inactive; TAAR1 antagonist: inactive; CHO parental Ca: inactive

Results for COC(=O)[C@]12C[C@H](CC(=O)NCC34CC5CC(CC(C5)C3)C4)C(=O)N(Cc3ccc4c(c3)OCO4)C1=C[C@H](COCc1ccccc1)O[C@@H]2C ?
TAAR1 agonist: inactive; TAAR1 antagonist: inactive

What do the screens show for `COCCn1c(SCC(=O)N2CCCc3ccccc32)nc2ccccc2c1=O`?
OX1R antag-1: inactive; OX1R antag-2: 53; TAAR1 agonist: inactive; TAAR1 antagonist: inactive; CHO parental Ca: inactive

What do the screens show for `COc1cc(C2(c3ccc(O)c(OC)c3)C(=O)Nc3c(C)cc(Br)cc32)ccc1O`?
OX1R antag-1: inactive; OX1R antag-2: inactive; TAAR1 agonist: inactive; TAAR1 antagonist: 51; CHO parental Ca: inactive

Results for Cc1ccc(C)c(NC(=S)N(CCc2nc3cc(C)c(C)cc3[nH]2)Cc2cccnc2)c1 ?
OX1R antag-1: inactive; OX1R antag-2: inactive; TAAR1 agonist: inactive; TAAR1 antagonist: inactive; CHO parental Ca: inactive

What do the screens show for `CCOC(=O)c1cc(C#N)c(SC)nc1C`?
OX1R antag-1: inactive; OX1R antag-2: inactive; TAAR1 agonist: inactive; TAAR1 antagonist: inactive; CHO parental Ca: inactive

Compound activity: PubChem BioAssay, The Scripps Research Institute Molecular Screening Center
